Read-outs that look alike come from different tables or passages of the source.
Assays:
[1] = system: MCF-7 human cancer cell line; assay: In vitro antiproliferative activity, LDH release assay, MCF-7; type: cell-based; details: for IC50: Homo sapiens
Method in brief: (§1)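 Cells were grown in RPMI-1640 with 10% heat-inactivated FBS and penicillin/streptomycin at 37 °C, 5% CO2. Seeded at 2 × 10^5 cells per well, grown 18 h, then treated with a concentration series for 48 h. LDH in supernatant and in 6% Triton X-100 lysate was read kinetically for 1 min at 340 nm, using pH 7.5 phosphate buffer with 4.6 mM pyruvate and β-NADH. Release was taken as % of total; IC50 by probit, thrice in triplicate.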

[2] = system: normal human skin fibroblast (BJ-1) cell line; assay: In vitro antiproliferative activity, LDH release assay, BJ-1 normal cells; type: cell-based; details: 48 h, read-out: BJ-1 IC50
Method in brief: as §1

[3] = molecular target: aminopeptidase N (APN) (Homo sapiens, UniProt P15144); assay: In vitro APN inhibition assay; type: biochemical
aminopeptidase N (APN), sequence (P15144 whole entry): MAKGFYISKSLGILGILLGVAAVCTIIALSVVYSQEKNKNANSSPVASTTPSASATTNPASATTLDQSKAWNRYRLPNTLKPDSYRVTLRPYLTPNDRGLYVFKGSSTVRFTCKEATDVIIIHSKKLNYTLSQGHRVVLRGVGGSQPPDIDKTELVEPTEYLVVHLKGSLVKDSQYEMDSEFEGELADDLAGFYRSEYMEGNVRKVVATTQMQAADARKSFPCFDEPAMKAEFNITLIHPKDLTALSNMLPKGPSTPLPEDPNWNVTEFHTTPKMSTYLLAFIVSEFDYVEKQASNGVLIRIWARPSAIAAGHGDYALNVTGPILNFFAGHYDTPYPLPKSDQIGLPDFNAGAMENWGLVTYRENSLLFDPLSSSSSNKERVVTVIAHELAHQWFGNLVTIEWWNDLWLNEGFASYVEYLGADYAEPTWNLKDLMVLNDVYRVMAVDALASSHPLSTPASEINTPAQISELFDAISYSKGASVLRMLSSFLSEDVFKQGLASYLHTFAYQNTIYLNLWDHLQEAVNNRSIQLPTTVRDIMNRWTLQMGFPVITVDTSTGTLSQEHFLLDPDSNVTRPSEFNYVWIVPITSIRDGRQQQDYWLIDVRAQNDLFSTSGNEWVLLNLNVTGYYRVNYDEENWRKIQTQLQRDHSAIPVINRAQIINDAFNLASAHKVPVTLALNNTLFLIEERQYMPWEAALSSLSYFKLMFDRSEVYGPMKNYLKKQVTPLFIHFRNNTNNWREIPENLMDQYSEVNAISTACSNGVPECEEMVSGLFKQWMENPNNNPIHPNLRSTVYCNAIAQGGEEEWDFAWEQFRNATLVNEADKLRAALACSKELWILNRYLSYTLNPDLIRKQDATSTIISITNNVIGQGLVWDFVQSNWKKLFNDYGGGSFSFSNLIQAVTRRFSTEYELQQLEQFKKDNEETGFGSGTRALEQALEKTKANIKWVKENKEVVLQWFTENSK
Method in brief: (§2)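 Enzyme activity kits were run per manufacturer's instructions. Experiments were done in triplicate (n = 3) and reported as mean ± SD. IC50s were derived by probit analysis.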

[4] = system: MCF-7 cells; assay: Apoptosis assay, Annexin-V/FITC and PI flow cytometry; type: cell-based, human; details: MCF-7, 48 h
[5] = system: MMP9; assay: In vitro MMP9 inhibition assay; type: biochemical, human; details: biomarker for invasion
Method in brief: as §2

[6] = system: VEGFR2; type: biochemical, human; details: biomarker for angiogenesis
[7] = system: MCF-7 cells; assay: Wound healing; type: cell-based, human; details: control cells 97.03%
[8] = system: MCF-7 cells; assay: Cell cycle analysis by flow cytometry; type: cell-based, human; details: MCF-7, 48 h
[9] = MCF7, 48 h, read-out: MCF-7 IC50
[10] = MCF7, read-out: MCF-7 Experimental activity (pIC50) (converted)

IC50 [1, 9] | IC50 [1, 10] | Structure (SMILES) | also measured
6.9 ± 0.2 µM | 6.9 µM | CC1=NN(c2nc(-c3ccc(F)cc3)cs2)C(c2ccccc2)C1 (stereo not shown) [Compound 11, 1-(4-(4-Fluorophenyl)thiazol-2-yl)-4,5-dihydro-3-methyl-5-phenyl-1H-pyrazole] | –
7.1 ± 0.2 µM | 7.1 µM | COc1ccc(-c2csc(N3N=C(C)CC3c3ccccc3)n2)cc1 (stereo not shown) [Compound 12, 4,5-Dihydro-1-(4-(4-methoxyphenyl)thiazol-2-yl)-3-methyl-5-phenyl-1H-pyrazole] | –
6.7 ± 0.2 µM | 6.7 µM | CC1=NN(c2nc(-c3ccc(Cl)cc3Cl)cs2)C(c2ccccc2)C1 (stereo not shown) [Compound 13, 1-(4-(2,4-Dichlorophenyl)thiazol-2-yl)-4,5-dihydro-3-methyl-5-phenyl-1H-pyrazole] | –
8.6 ± 0.3 µM | 8.6 µM | CC1=NN(C2=NC(=O)C(C)S2)C(c2ccccc2)C1 (stereo not shown) [Compound 15, 2-(4,5-Dihydro-3-methyl-5-phenylpyrazol-1-yl)-5-methylthiazol-4(5H)-one] | –
6.6 ± 0.2 µM | 6.6 µM | CC1=NN(C2=NC(=O)C(=Cc3ccc(F)cc3)S2)C(c2ccccc2)C1 (stereo not shown) [Compound 16, 5-(4-Fluorobenzylidene)-2-(4,5-dihydro-3-methyl-5-phenylpyrazol-1-yl)thiazol-4(5H)-one] | –
7 ± 0.3 µM | 7 µM | COc1ccc(C=C2SC(N3N=C(C)CC3c3ccccc3)=NC2=O)cc1 (stereo not shown) [Compound 17, 5-(4-Methoxybenzylidene)-2-(4,5-dihydro-3-methyl-5-phenylpyrazol-1-yl)thiazol-4(5H)-one] | –
6.9 ± 0.2 µM | 6.9 µM | CC1=NN(C2=NC(=O)C(=Cc3ccc(Cl)cc3Cl)S2)C(c2ccccc2)C1 (stereo not shown) [Compound 18, 5-(2,4-Dichlorobenzylidene)-2-(4,5-dihydro-3-methyl-5-phenylpyrazol-1-yl)thiazol-4(5H)-one] | –
7.5 ± 0.2 µM | 7.5 µM | COc1ccc(C=C2SC(N3N=C(C)CC3c3ccccc3)=NC2=O)cc1OC (stereo not shown) [Compound 19, 5-(3,4-Dimethoxybenzylidene)-2-(4,5-dihydro-3-methyl-5-phenylpyrazol-1-yl)thiazol-4(5H)-one] | –
4.9 ± 0.3 µM | – | COc1cccc2c1C(=O)c1c(O)c3c(c(O)c1C2=O)C[C@@](O)(C(=O)CO)C[C@@H]3O[C@H]1C[C@H](N)[C@H](O)[C@H](C)O1 [Doxorubicin, reference compound] | IC50 [2]: 12.9 ± 1.3 µM

The remaining lines, values behind:

Structure (SMILES) | IC50 [1, 9] | IC50 [1, 10] | also measured
CC1=NN(c2ccccc2Cl)C(c2ccccc2)C1 (stereo not shown) [Compound 3, 1-(2-Chlorophenyl)-4,5-dihydro-3-methyl-5-phenyl-1H-pyrazole] | 8.8 ± 0.5 µM | 8.8 µM | –
CC1=NN(c2c(Cl)cc(Cl)cc2Cl)C(c2ccccc2)C1 (stereo not shown) [Compound 4, 1-(2,4,6-Trichlorophenyl)-4,5-dihydro-3-methyl-5-phenyl-1H-pyrazole] | 8.1 ± 0.5 µM | 8.1 µM | –
CNC(=S)N1N=C(C)CC1c1ccccc1 (stereo not shown) [Compound 6, 4,5-Dihydro-N,3-dimethyl-5-phenylpyrazole-1-carbothioamide] | 6.4 ± 0.3 µM | 6.4 µM | IC50 [2]: 18.2 ± 1.5 µM
CCNC(=S)N1N=C(C)CC1c1ccccc1 (stereo not shown) [Compound 7, N-Ethyl-4,5-dihydro-3-methyl-5-phenylpyrazole-1-carbothioamide] | 5.8 ± 0.2 µM | 5.8 µM | IC50 [2]: 18.7 ± 1.5 µM
CC1=NN(C(=S)Nc2ccccc2)C(c2ccccc2)C1 (stereo not shown) [Compound 8, 4,5-Dihydro-3-methyl-N,5-diphenylpyrazole-1-carbothioamide] | 6.2 ± 0.2 µM | 6.2 µM | IC50 [3]: 15.8 µM; late apoptosis ([4]; control 0.15%): 17.11%; early apoptosis ([4]; control 0.37%): 11.52%; total MCF-7 cell death ([4]; control 1.95%): 32.91%; MMP9 inhibition pIC50 [5]: 6.4; VEGFR2 inhibition pIC50 [6]: 6.7; selectivity index (SI) ([1]; BJ-1 versus MCF-7): 4.7; IC50 [2]: 29.1 ± 2.3 µM; percentage closure of the wound gap [7]: 57.77%; cell population in S phase ([8]; control 24.79%): 23.02%; cell population in G0/G1 phase ([8]; control 65.02%): 72.11%
CC1=NN(C(=S)NCc2ccccc2)C(c2ccccc2)C1 (stereo not shown) [Compound 9, N-Benzyl-4,5-dihydro-3-methyl-5-phenylpyrazole-1-carbothioamide] | 7 ± 0.3 µM | 7 µM | –
CC1=NN(c2nc(-c3ccccc3)cs2)C(c2ccccc2)C1 (stereo not shown) [Compound 10, 4,5-Dihydro-3-methyl-5-phenyl-1-(4-phenylthiazol-2-yl)-1H-pyrazole] | 7.6 ± 0.3 µM | 7.6 µM | –
O=c1c(O)c(-c2ccc(O)c(O)c2)oc2cc(O)cc(O)c12 [quercetin, reference compound] | – | – | MMP9 inhibition pIC50 [5]: 6.7

From paper PMC11248911 (RSC Advances, 2024)
